Data from ChEMBL document CHEMBL1121408, “Cyclophosphamide potentiation and aldehyde oxidase inhibition by phosphorylated aldehydes and acetals” (J Med Chem, 1980).

What was measured:
Mus musculus [1] = assay: Percent increase in life span of mice bearing L1210 ascites cells compared to control (in vivo); assay type: functional
How it was run: (§1)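 BDF1 female mice (18-20 g), groups of six, implanted ip with 10^5 L1210 ascites cells. On day 1 (24 h later), a single ip injection of test agent at 200 mg/kg, alone or with cyclophosphamide at 100 mg/kg, as a solution or suspension in 5% Tween 80 in normal saline, pH 4. Acetals were heated at 80 °C for 2 h just before injection. Vehicle-only controls were run. Deaths were recorded daily. %ILS = (mean treated life span − mean control)/mean control × 100, with survivors capped at 30 days. Survival was scored as the percent of each group alive 50 days after day 1.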

Mus musculus [2] = assay: Percent animals surviving 50 days from day 1 (in vivo); assay type: functional; how it was run: as §1

In the case of Cc1ncc(CO)c(C=O)c1O [PYRIDOXAL], the ILC (Mus musculus [1]) is reported as 164% and the Cures (Mus musculus [2]) is reported as 33%.

In the case of CCOP(=O)(CCC=O)c1ccccc1 (stereo not given), the ILC (Mus musculus [1]) is reported as 175% and the Cures (Mus musculus [2]) is reported as 83%.

CCOP(=O)(CC=O)OCC was tested, and the ILC (Mus musculus [1]) was 180% and the Cures (Mus musculus [2]) was 67%.

With CCOC(CCP(=O)(OCC)c1ccccc1)OCC (stereo not given) the ILC (Mus musculus [1]) was 166% and the Cures (Mus musculus [2]) was 50%.

CCOC(CCP(=O)(OCC)OCC)OCC was tested, and the ILC (Mus musculus [1]) was 204% and the Cures (Mus musculus [2]) was 83%.
